Test [1] is described as follows: Cytotoxicity against mouse P388D1 cells after 24 hrs by ATPLite assay. Format: functional, cell-based. The note with it: P388D1, 24 h. A digest of the protocol:
(§1)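 Cells grown in appropriate medium were exposed to test compounds at five concentrations for 24 h (5% CO2). Viability was read as cellular ATP by ATPLite luciferase luminescence and quantified against an ATP standard curve. Samples were run in triplicate, and IC50 was calculated from the concentration series.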

Another test has as its system MCF7. As to the kind of experiment: Cytotoxicity against human MCF7 cells after 24 hrs by ATPLite assay. Format: functional, cell-based. Particulars: MCF7, 24 h. The procedure, abridged: as §1
A general note: Cellular ATP, detected with luciferase, serves as a proxy for viable cell number.

The subject of test [2] is NIH3T3. Kind of test: Inhibition of PGE2 production in calcium ionophore […] stimulated mouse 3T3 cells after 3 hrs. It counts as functional, cell-based. The note with it: NIH3T3, 3 h. A digest of the protocol:
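3T3 cells in DMEM with 10% FBS were seeded at 2 × 10^5 cells/mL, held ~20 h at 37 °C and 5% CO2, then given test substance (DMSO stock, 10 mg/mL) for 3 h. […] (5 mM DMSO stock) was added for 20 min. Supernatant PGE2 was measured by EIA, in triplicate, as % inhibition versus solvent-treated stimulated cells.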

The test system of test [3] is NIH3T3. As to the kind of experiment: Cytotoxicity against mouse 3T3 cells after 3 hrs by ATPLite assay. Particulars: NIH3T3, 3 h. It counts as cell-based.
In another test the test system is HepG2. Kind of test: Cytotoxicity against human HepG2 cells after 24 hrs by ATPLite assay. It counts as functional, cell-based. Particulars: HepG2, 24 h. A digest of the protocol:
as §1

The subject of another test is PC-3. Kind of test: Cytotoxicity against human PC3 cells after 24 hrs by ATPLite assay. Format: functional, cell-based. The note with it: PC-3, 24 h. The procedure, abridged: as §1
The test system of the next test is Caco-2. As to the kind of experiment: Cytotoxicity against human Caco-2 cells after 24 hrs by ATPLite assay. Particulars: Caco-2, 24 h. It counts as functional, cell-based. The procedure, abridged:
as §1

Consider two compounds from ChEMBL document CHEMBL1157090, “Diarylheptanoid from Pleuranthodium racemigerum with in vitro prostaglandin E(2) inhibitory and cytotoxic activity” (J Nat Prod, 2010).

In the case of `COc1ccc(C/C=C/CCCCc2ccc(O)cc2)cc1`, the IC50 (in general, the concentration at which inhibition is half-maximal) in test [1] worked out at 117 µM; in the test on MCF7, 56.9 µM; in the test with NIH3T3 [2], 34 µM; with NIH3T3 [3], 52.8 µM; with HepG2 it was 40.6 µM; with PC-3 it was 23.6 µM. The compound also displayed a 50% inhibitory concentration (IC50) in the test with Caco-2 of 44.8 µM.

Regarding `COc1cc(/C=C/C(=O)CC(=O)/C=C/c2ccc(O)c(OC)c2)ccc1O` [CURCUMIN], the IC50 worked out at 75.7 µM in test [1]; 51.5 µM in the test with MCF7; 43.8 µM with HepG2; 22.7 µM with PC-3; 48.6 µM in the test on Caco-2.
